Source: ChEMBL document CHEMBL1155730, “Taxane diterpenoids from the stem bark of Taxus mairei” (J Nat Prod, 2001)
Values after ≈ are worked out from the molar mass of the structure shown. Starred links: 1 amine or outer side, 2 acyl side, 3 side chain; linkers in the order of their positions; H or OH if unused. Positions of bridges follow the written chain, without caps; N, C: chain ends. Non-standard residues stand in square brackets, D forms with d. Residues, ends and D or L forms follow the SMILES beside them. Chains are numbered I, II in the order given. Actinocin(1to9) = Cc1c2oc3c(C)ccc(C(=O)[*:2])c3nc-2c(C(=O)[*:1])c(N)c1=O; NMeV = CN[C@H](C(=O)O)C(C)C; Sar = CNCC(=O)O

Experiments:
[1] = Cytotoxicity against human HepA cells after 72 hrs by methylene blue assay; assay type: functional, cell-based
Outline: (§1)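 Cells grown in RPMI-1640 at 37 °C under 5% CO2, seeded at 2880 cells/well and left 3 h before adding samples. Samples prepared at 1, 10, 40 and 100 μg/mL, then 3 days at 37 °C. Cells fixed in 10% formal saline, stained with 1% methylene blue in 0.01 M borate buffer, washed, and dye eluted with ethanol/0.1 M HCl (1:1). A650 read. IC50 is 50% absorbance reduction vs untreated cells.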

KB = experiment: Cytotoxicity against human KB cells after 72 hrs by methylene blue assay; assay type: functional, cell-based; outline: as §1

With `Cc1c2oc3c(C)ccc(C(=O)N[C@@H]4C(=O)N[C@H](C(C)C)C(=O)N5CCC[C@H]5C(=O)N(C)CC(=O)N(C)[C@@H](C(C)C)C(=O)O[C@@H]4C)c3nc-2c(C(=O)N[C@@H]2C(=O)N[C@H](C(C)C)C(=O)N3CCC[C@H]3C(=O)N(C)CC(=O)N(C)[C@@H](C(C)C)C(=O)O[C@@H]2C)c(N)c1=O` [DACTINOMYCIN] (I: T[dV]P[Sar][NMeV] / II: T[dV]P[Sar][NMeV]; ester I:1-I:C, II:1-II:C; linker I:N-II:N via Actinocin(1to9)) the IC50 [1] was 0.01 µg/mL (≈ 0.00797 µM).
`CC(=O)OC[C@H]1[C@H]2[C@H](O)[C@]3(C(C)(C)O)C[C@H](OC(C)=O)C(C)=C3[C@@H](OC(C)=O)[C@H](OC(C)=O)[C@]2(C)[C@@H](OC(C)=O)C[C@@H]1OC(C)=O` showed an IC50 [1] of 2.7 µg/mL (≈ 4.12 µM) and an IC50 (KB) greater than 20 µg/mL.
Work on `CC(=O)OC[C@H]1[C@H]2[C@H](O)[C@]3(C(C)(C)O)C[C@H](O)C(C)=C3[C@@H](O)[C@H](OC(C)=O)[C@]2(C)[C@@H](OC(C)=O)C[C@@H]1OC(C)=O` [TAXUMAIROL V] yielded an IC50 [1] of 1.6 µg/mL (≈ 2.8 µM) and an IC50 (KB) of 3.9 µg/mL (≈ 6.83 µM).
With `CC(=O)OC[C@H]1[C@H]2[C@H](O)[C@]3(C(C)(C)O)C[C@H](OC(C)=O)C(C)=C3[C@@H](O)[C@H](OC(C)=O)[C@]2(C)[C@@H](OC(C)=O)C[C@@H]1OC(C)=O` [TAXUMAIRO U] the IC50 [1] was 0.3 µg/mL (≈ 0.49 µM) and the IC50 (KB) was 10.3 µg/mL (≈ 16.8 µM).
In the case of `CC(=O)O[C@H]1C(=O)[C@@]2(C)[C@H]([C@H](OC(=O)c3ccccc3)[C@]3(O)C[C@H](OC(=O)[C@H](O)[C@@H](NC(=O)c4ccccc4)c4ccccc4)C(C)=C1C3(C)C)[C@]1(OC(C)=O)CO[C@@H]1C[C@@H]2O` [PACLITAXEL], the IC50 [1] is reported as less than 0.1 µg/mL and the IC50 (KB) is reported as less than 0.1 µg/mL.
For `CC(=O)O[C@@H]1C2=C(C)[C@@H](O)C[C@@]2(C(C)(C)O)[C@@H](OC(C)=O)[C@@H]2[C@]3(OC(C)=O)CO[C@@H]3C[C@H](OC(C)=O)[C@@]2(C)[C@H]1O` [TAXUMAIROL W], the IC50 [1] was 7 µg/mL (≈ 12.3 µM) and the IC50 (KB) was greater than 20 µg/mL.
`CO[C@@]12[C@H](COC(N)=O)C3=C(C(=O)C(C)=C(N)C3=O)N1C[C@@H]1N[C@@H]12` [MITOMYCIN] gave an IC50 [1] of 0.01 µg/mL (≈ 0.0299 µM).
With `CC(=O)O[C@@H]1C2=C(C)[C@@H](OC(=O)c3ccccc3)C[C@@]2(C(C)(C)O)[C@@H](O)[C@@H]2[C@]3(OC(C)=O)CO[C@@H]3C[C@H](OC(C)=O)[C@@]2(C)[C@H]1OC(=O)c1ccccc1` the IC50 [1] was greater than 20 µg/mL and the IC50 (KB) was greater than 20 µg/mL.
